Results on 4 compounds are retold here after ChEMBL document CHEMBL1129264, “Mercaptoacyl dipeptides as orally active dual inhibitors of angiotensin-converting enzyme and neutral endopeptidase” (1996).

Test [1] concerns the target T1, Angiotensin-converting enzyme (Rattus norvegicus) (UniProt P47820).
T1 sequence (whole entry): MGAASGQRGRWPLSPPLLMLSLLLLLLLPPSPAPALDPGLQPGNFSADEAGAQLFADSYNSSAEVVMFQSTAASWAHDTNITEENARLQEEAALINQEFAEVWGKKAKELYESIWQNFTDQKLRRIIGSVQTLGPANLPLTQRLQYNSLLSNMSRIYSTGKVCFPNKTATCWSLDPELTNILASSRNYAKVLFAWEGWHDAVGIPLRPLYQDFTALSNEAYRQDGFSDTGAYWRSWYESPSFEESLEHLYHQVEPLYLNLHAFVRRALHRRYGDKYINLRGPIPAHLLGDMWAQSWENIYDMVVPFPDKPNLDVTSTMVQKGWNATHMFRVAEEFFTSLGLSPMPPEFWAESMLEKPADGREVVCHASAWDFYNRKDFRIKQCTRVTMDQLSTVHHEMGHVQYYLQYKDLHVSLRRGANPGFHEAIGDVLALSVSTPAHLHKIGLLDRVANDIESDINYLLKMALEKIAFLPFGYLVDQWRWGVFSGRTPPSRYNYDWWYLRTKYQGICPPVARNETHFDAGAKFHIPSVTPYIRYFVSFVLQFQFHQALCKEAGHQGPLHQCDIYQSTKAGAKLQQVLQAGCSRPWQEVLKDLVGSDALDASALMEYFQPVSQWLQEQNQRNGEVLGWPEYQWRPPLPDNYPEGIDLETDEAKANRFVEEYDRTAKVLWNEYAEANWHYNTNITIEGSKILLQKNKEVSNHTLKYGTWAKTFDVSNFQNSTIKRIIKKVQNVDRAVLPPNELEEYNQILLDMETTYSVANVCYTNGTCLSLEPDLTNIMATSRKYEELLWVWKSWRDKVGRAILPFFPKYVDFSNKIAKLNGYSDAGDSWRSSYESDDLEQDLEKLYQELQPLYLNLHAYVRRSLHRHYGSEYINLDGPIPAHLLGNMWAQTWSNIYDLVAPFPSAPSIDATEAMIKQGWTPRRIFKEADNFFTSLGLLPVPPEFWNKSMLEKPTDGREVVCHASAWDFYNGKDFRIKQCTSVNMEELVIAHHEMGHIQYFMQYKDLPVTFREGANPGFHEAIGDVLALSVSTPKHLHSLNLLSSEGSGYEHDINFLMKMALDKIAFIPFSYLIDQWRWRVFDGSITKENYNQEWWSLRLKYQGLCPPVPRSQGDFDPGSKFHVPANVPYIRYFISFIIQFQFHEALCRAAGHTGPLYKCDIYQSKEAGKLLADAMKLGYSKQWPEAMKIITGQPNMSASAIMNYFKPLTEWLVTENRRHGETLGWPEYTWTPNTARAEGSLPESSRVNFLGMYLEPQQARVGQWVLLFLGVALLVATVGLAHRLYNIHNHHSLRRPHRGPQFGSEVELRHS
Put plainly: Compound was tested for plasma inhibition of Angiotensin I converting enzyme activity in the conscious rat. Expressed as Inhibition of AI pressor response at 1 hr at a dose of 13.3 mg/kg po. The class given is organism-based. Also noted: dose 13.3 mg/kg. Put shortly:
(§1)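 Male conscious normotensive Sprague-Dawley rats (275-390 g), given femoral arterial and venous catheters under methohexital sodium (75 mg/kg ip) anesthesia. Next day, pressor responses to three angiotensin-I challenges (300 ng/kg iv) recorded by direct arterial pressure. Compound then dosed orally, and AI challenge repeated at set times. Each post-dose response compared with the mean of the three baseline responses, giving % inhibition.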

Test [2] addresses T1, Angiotensin-converting enzyme (Rattus norvegicus). Put plainly: Compound was tested for plasma inhibition of Angiotensin I converting enzyme activity in the conscious rat. Expressed as Inhibition of AI pressor response at 6 hr at a dose of 13.3 mg/kg po. In kind it is organism-based. Also noted: dose 13.3 mg/kg. Summed up: (§2)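 Male conscious normotensive Sprague-Dawley rats (275-390 g), prepared under methohexital sodium (75 mg/kg ip) with femoral arterial and venous catheters. The next day, pressor responses to three angiotensin-I challenges (300 ng/kg iv) were recorded. Compound was then given orally and angiotensin-I challenges were repeated at set times. Percent inhibition is relative to the mean of the three baseline responses.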

For test [3] the target is unchanged. Put plainly: Compound was tested for plasma inhibition of Angiotensin I converting enzyme activity in the conscious rat. Expressed as Inhibition of AI pressor response at 2 hr at a dose of 13.3 mg/kg po. The class given is organism-based. Also noted: dose 13.3 mg/kg. Summed up:
as §1

The target is the same in test [4]. Put plainly: Compound was tested for plasma inhibition of Angiotensin I converting enzyme activity in the conscious rat. Expressed as Inhibition of AI pressor response at 4 hr at a dose of 13.3 mg/kg po. Also noted: dose 13.3 mg/kg. In kind it is organism-based. Put shortly: as §2
Test [5] shares this target. Put plainly: Compound was tested for plasma inhibition of Angiotensin I converting enzyme activity in the conscious rat. Expressed as Inhibition of AI pressor response at 1 hr at a dose of 13.8 mg/kg po. In kind it is organism-based. Also noted: dose 13.8 mg/kg. Summed up: as §1
The target is the same in test [6]. Kind of test: Compound was tested for plasma inhibition of Angiotensin I converting enzyme activity in the conscious rat. Expressed as Inhibition of AI pressor response at 2 hr at a dose of 13.8 mg/kg po. In kind it is organism-based. Also noted: dose 13.8 mg/kg. Summed up:
as §1

Test [7] shares this target. Put plainly: Compound was tested for plasma inhibition of Angiotensin I converting enzyme activity in the conscious rat. Expressed as Inhibition of AI pressor response at 4 hr at a dose of 13.8 mg/kg po. Also noted: dose 13.8 mg/kg. The class given is organism-based. Put shortly: as §2
Test [8] shares this target. Kind of test: Compound was tested for plasma inhibition of Angiotensin I converting enzyme activity in the conscious rat. Expressed as Inhibition of AI pressor response at 6 hr at a dose of 13.8 mg/kg po. The class given is organism-based. Also noted: dose 13.8 mg/kg. Summed up: as §2
Test [9] shares this target. Put plainly: Compound was tested for plasma inhibition of Angiotensin I converting enzyme activity in the conscious rat. Expressed as Inhibition of AI pressor response at 4 hr at a dose of 14.3 mg/kg po. Also noted: dose 14.3 mg/kg. The class given is organism-based. Put shortly:
as §2

The subject of test [10] is Rattus norvegicus. Kind of test: Plasma ANF Concentration in the Conscious Rat at a dose of 14.3(po)mg/kg at 0.5 h. The class given is functional. Summed up:
(§3)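 Male Sprague-Dawley rats (275-390 g), catheterized in femoral artery and vein under ketamine (150 mg/kg)/acepromazine, tethered and recovered 24 h, studied conscious. Continuous iv rat ANF(99-126) infusion at 450 ng/kg/min for 5 h; baseline blood at 60 min, then oral dosing, sampling at 30-240 min.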

The target in test [11] is T1, Angiotensin-converting enzyme (Rattus norvegicus). Kind of test: Compound was tested for plasma inhibition of Angiotensin I converting enzyme activity in the conscious rat. Expressed as Inhibition of AI pressor response at 6 hr at a dose of 14.3 mg/kg po. The class given is organism-based. Also noted: dose 14.3 mg/kg. Put shortly:
as §2

For test [12], the system named is Rattus norvegicus. Put plainly: Plasma ANF Concentration in the Conscious Rat at a dose of 14.3(po)mg/kg at 4 h. In kind it is functional. Put shortly: as §3
Test [13] concerns Rattus norvegicus. Kind of test: Plasma ANF Concentration in the Conscious Rat at a dose of 14.3(po)mg/kg at 2 h. In kind it is functional. Put shortly:
as §3

The target of test [14] is T1, Angiotensin-converting enzyme (Rattus norvegicus). Kind of test: Compound was tested for plasma inhibition of Angiotensin I converting enzyme activity in the conscious rat. Expressed as Inhibition of AI pressor response at 1 hr at a dose of 14.3 mg/kg po. Also noted: dose 14.3 mg/kg. In kind it is organism-based. Put shortly: as §1
The target is the same in test [15]. Put plainly: Compound was tested for plasma inhibition of Angiotensin I converting enzyme activity in the conscious rat. Expressed as Inhibition of AI pressor response at 2 hr at a dose of 14.3 mg/kg po. The class given is organism-based. Also noted: dose 14.3 mg/kg. Summed up:
as §1

For test [16], the system named is Rattus norvegicus. Kind of test: Plasma ANF Concentration in the Conscious Rat at a dose of 14.3(po)mg/kg at 1 h. The class given is functional. Put shortly: as §3

Consider `CCOC(=O)[C@H](Cc1ccc(O)cc1)NC(=O)C1(NC(=O)[C@H](SC(=O)c2ccccn2)C(C)C)CCCC1`, for which the inhibition in [1] turned out to be 10%; in test [2] it was 12%; in test [3], 11%; in test [4], 8%.

Turning to `CCOC(=O)[C@H](Cc1ccc(O)cc1)NC(=O)C1(NC(=O)[C@H](SC(=O)CN2CCOCC2)C(C)C)CCCC1`, the inhibition was determined as 54% in [5], 60% in [6], 40% in [7] and 28% in [8].

As for `CCOC(=O)[C@H](Cc1ccc(OC(=O)c2ccncc2)cc1)NC(=O)C1(NC(=O)[C@H](SC(C)=O)C(C)C)CCCC1`, the inhibition was 70% in test [9], 55% in [11], 79% in test [14] and 75% in test [15]. Moreover, the Control in the test with Rattus norvegicus [10] is reported as 165%; with Rattus norvegicus [12] it was 159%; with Rattus norvegicus [13], 183%; with Rattus norvegicus [16], 193%.

Consider `CCOC(=O)[C@H](Cc1ccc(OC(=O)c2cccnc2)cc1)NC(=O)C1(NC(=O)[C@H](SC(C)=O)C(C)C)CCCC1`, for which the inhibition in [9] stood at 67%; in test [11], 60%; in test [14] it was 78%; in test [15] it was 75%. The Control was 246% in the test on Rattus norvegicus [10], 277% in the test on Rattus norvegicus [12], 246% in the test on Rattus norvegicus [13] and 234% in the test on Rattus norvegicus [16].
